{"source": "paper PMC3729426", "about": "(Chemistry (Weinheim an der Bergstrasse, Germany), 2012)", "key": {"MDCKII cells [1]": {"system": "MDCKII cells", "format": "cell-based, canine", "conditions": "summary of microscopic observations at higher concentrations", "summary_of_the_method": "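MDCKII cells were incubated 30 min at 37 °C in DMEM with FBS, or serum-free, with Tb3+ complex–peptide conjugates at 5, 20 or 60 μM. In one condition, 5 μM conjugate was combined with 30 μM unconjugated Arg9. Live cells were imaged by time-gated luminescence microscopy (10 μs delay, λex 365 nm, λem 540 ± 10 nm) to score punctate versus diffuse cytoplasmic/nuclear distribution.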"}, "MDCKII cells [2]": {"system": "MDCKII cells"}}, "note": "Ends that are not written are not given here. Lumi4(Tb) = Lumi4(Tb) terbium luminescent complex", "data": [{"substance": "3: an N-terminal fusion of Lumi4(Tb) to Tat (49–57) ({Lumi4(Tb)}-RKKRRQRRR; UniProt P04608 49-57, looked up, fragment) [compound 3]", "values": [{"measurement": "mechanism of delivery mediated by the CPP", "setting": "MDCKII cells [1]", "value": "non-endocytic, cytoplasmic delivery"}]}, {"substance": "17: cysteine amide-linked heterodimer of Lumi4 and TEGTMP coupled via a disulfide bond to the peptide Cys-TAT(47–57)-Lys(FAM) [compound 17]", "values": [{"measurement": "intracellular disulfide reduction observed microscopically", "setting": "MDCKII cells [2]", "value": "its disulfide bond is reduced in the cytoplasm and nucleus"}, {"measurement": "fluorescein signal distribution immediately after washing", "setting": "MDCKII cells [2]; MDCKII cells, 17 (10 μM), serum-free medium, 10 min, 37 °C, continuous wave fluorescence", "value": "primarily diffuse throughout the cytoplasm and nucleus"}, {"measurement": "fluorescein signal distribution 2 h post-wash", "setting": "MDCKII cells [2]; MDCKII cells, 17 (10 μM), serum-free medium, 10 min, imaged 2 h post-wash", "value": "punctate staining pattern predominant"}, {"measurement": "Tb3+-to-fluorescein LRET emission ratio (520 nm/540 nm), 2 h post-wash versus immediate", "setting": "MDCKII cells [2]; MDCKII cells, nuclear region, 17 (10 μM), 4 separate experiments", "value": "significantly reduced"}, {"measurement": "mechanism of delivery mediated by the CPP", "setting": "MDCKII cells [1]", "value": "non-endocytic, cytoplasmic delivery"}]}]}
